High-throughput results: PubChem BioAssay, The Scripps Research Institute Molecular Screening Center
UHRF1 binding: UHRF1 methylated DNA binding inhibitors, primary screen, counter-screen for MBD2 inhibitor project, biochemical, TR-FRET, human UHRF1, single concentration; UHRF1 binding to methylated oligo; AID 687016, 2013; inhibition, % at 4.4 µM; 370,000 tested, 0.75% active; in the data active = inhibition above about 21%;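 also: UHRF1 SRA domain binding a hemimethylated CpG hairpin DNA probe; 0% = median of test compound wells and 100% = reference inhibitor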
TDP2 inh: human TDP2 enzyme inhibitors, primary screen, biochemical, epi absorbance, recombinant enzyme; Tyrosyl-DNA phosphodiesterase 2 (Homo sapiens), O95551; AID 720702, 2013; inhibition, % at 12.8 µM; 370,000 tested, 0.34% active; T5PNP hydrolysis, p-nitrophenol absorbance 415 nm;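 active = inhibition above the mean of all tested compounds plus 3 SD, set per campaign, cut at about 25% in these data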;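 also: 0% = DMSO with enzyme and 100% = buffer with substrate but no TDP2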
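test system = human TDP2 enzyme | input = TDP2 enzyme at 120 nM final | medium = 50 mM Tris-HCl pH 7.5 with Mg2+, KCl, DTT, BSA | also added = T5PNP substrate, 5 mM | times = 2 h at 37 °C | technique = epi absorbance | benchmarks = high control without enzyme, low control DMSO plus TDP2 | replication = each compound tested once, singlicate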
ASAP1 inh: inhibitors of human ASAP1 ArfGAP activity, primary screen, biochemical, fluorescence polarization. Arf-GAP with SH3 domain, ANK repeat and PH domain-containing protein 1 (Homo sapiens), …. ASAP1-stimulated ARF1 GTP hydrolysis, GDP FP detection. inhibition, % at 16.5 µM. 360,000 tested, 0.19% active. AID 624377, 2012; in the data active = inhibition above about 25%;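 also: 0% = vehicle with enzyme and substrate and 100% = no enzyme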
MBD2 DNA inh: inhibitors of MBD2 binding to methylated DNA, primary screen, biochemical, TR-FRET, DNA-binding domain, human; Methyl-CpG-binding domain protein 2 (Homo sapiens), Q9UBB5; MBD2 binding to methylated oligonucleotide; inhibition, % at 4.4 µM; 370,000 tested, 0.31% active; AID 686964, 2013; in the data active = inhibition above about 13%
Target sequence (Q9UBB5 whole entry, looked up, the tested form may be a part): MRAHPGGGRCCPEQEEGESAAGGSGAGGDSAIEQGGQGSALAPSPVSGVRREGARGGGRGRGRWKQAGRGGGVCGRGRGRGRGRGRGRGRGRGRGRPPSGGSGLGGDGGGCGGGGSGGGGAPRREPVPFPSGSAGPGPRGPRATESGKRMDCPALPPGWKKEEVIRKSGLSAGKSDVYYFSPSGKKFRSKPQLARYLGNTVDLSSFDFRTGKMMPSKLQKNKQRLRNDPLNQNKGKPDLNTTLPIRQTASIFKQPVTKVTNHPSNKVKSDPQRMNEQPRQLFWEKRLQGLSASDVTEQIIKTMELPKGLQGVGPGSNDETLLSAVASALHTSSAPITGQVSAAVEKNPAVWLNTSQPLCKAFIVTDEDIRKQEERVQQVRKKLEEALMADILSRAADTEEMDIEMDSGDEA
ARFGAP1 inhibitor: inhibitors of rat ARFGAP1 GAP activity, primary screen, biochemical, fluorescence polarization, GDP tracer | 360,000 tested, 0.26% active | inhibition, % at 16.5 µM | AID 651572, 2012 | Arfgap1-stimulated ARF1 GTP hydrolysis, GDP FP detection | ADP-ribosylation factor GTPase-activating protein 1 (Rattus norvegicus), Q62848;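 active = inhibition above a per-plate limit, mean inhibition of low control wells plus 3 SD, cut at about 25% in these data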;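 also: 0% = DMSO wells with enzyme and 100% = wells lacking Arfgap1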
Target sequence (Q62848 1-136 limits assumed): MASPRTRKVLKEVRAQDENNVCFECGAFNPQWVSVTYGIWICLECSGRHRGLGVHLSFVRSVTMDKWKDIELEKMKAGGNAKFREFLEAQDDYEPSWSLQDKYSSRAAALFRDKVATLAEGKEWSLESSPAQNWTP
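Material: rat Arfgap1 catalytic domain, aa 1-136; also added: human ARF1(Δ1-17)-GTP substrate; compound dosing: one concentration, 16.5 µM, DMSO 1.26%; incubation: GTP hydrolysis reaction 2 h at 25 °C; measured by: Tracer-displacement fluorescence polarization with EDTA stop, 620/688 nm; evaluation: % inhibition from polarization; repeats: one replicate per compound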
LEDGF integ inh: blockers of LEDGF/p75-dependent integrase strand transfer – biochemical, TR-FRET, high throughput, primary screen. HIV-1 integrase (with human LEDGF/p75). TR-FRET IN-LEDGF/p75 DNA integration, Eu/Cy5. inhibition, % at 3.7 µM. 370,000 tested, 0.64% active. AID 743269, 2014;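 active = inhibition above the screen-wide mean plus 3 SD, cut at about 13% in these data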;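 also: signal is the Cy5 over europium emission ratio at 671 and 618 nm; 0% = plate median of compound wells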
Numbers without * were called inactive; nt = no result shown; ! = not active in a repeat. Sampled rows, rich in hits. Any-hit rate of the full collection: about 2%.

SMILES	UHRF1 binding	TDP2 inh	ASAP1 inh	MBD2 DNA inh	ARFGAP1 inhibitor	LEDGF integ inh
O=C(Nc1ccc(Cn2cccn2)cc1)c1ccc(COc2ccc(Br)cc2)cc1	-2	13	-2	1	2	1
COC(=O)CCC(=O)OC1(C)C(=O)C=C2C=C(C3CC3)N(C3CCCC3)C=C2C1=O (centres undefined)	3	24	1	-3	8	11
CN[C@H]1C[C@H]2c3[nH]c4c(-c5cccc(C)c5)cccc4c3CCN2C(=O)[C@H]1[C@H](C)O	1	-3	nt	2	nt	3
CCCCCC(=O)N/N=C/c1ccc([N+](=O)[O-])o1	2	-8	7	2	0	-1
COC(=O)C1CN(C(=O)OC(C)(C)C)C2=C1C(=O)CC(C)(C(=O)OC(C)(C)C)C2 (centres undefined)	-4	6	nt	-9	nt	-2
COc1ccc(NC(=O)CN(C)C(=O)c2cc(-c3ccco3)nc3ccccc23)cc1	29*	2	12	12	6	11
CCOC(=O)[C@]12CCCCC/C=C\1N(CCc1ccc(Cl)cc1)C(=O)[C@H]2CC(=O)NCCCN1CCCC1=O	-2	9	nt	0	nt	-1
Fc1ccc(-c2nc3ccc(Cl)cn3c2Cc2ccccc2)cc1	-2	3	2	3	-6	1
CCN1CCN(Cc2ccc(NC(=O)c3ccc(C)c(NC(=O)N4CCNC4=O)c3)cc2C(F)(F)F)CC1	23*!	1	3	11	3	1
CCOC(=O)N1CCN(C(=O)C[C@H]2C[C@@]3(C(=O)OC)C(=C[C@H](COCc4ccccc4)O[C@@H]3C)N(Cc3cccc4ccccc34)C2=O)CC1	-2	0	nt	-3	nt	-3
Cc1ccc(C(=O)NCC(=O)N(C)CC(=O)Nc2c(Cl)cccc2Cl)s1	23*	-15	-9	-5	-2	-1
Cc1cc(NC(=O)CCC(=O)N(C(C(=O)NC(C)(C)C)c2ccccc2Cl)C(C)(C)C)no1 (centres undefined)	25*	-2	0	6	-7	-1
C[C@H]1[C@H](NC(=O)c2ccc(C(C)(C)C)cc2)CC[C@@]23CCCN2C(=O)CCC[C@@H]13	-2	4	nt	0	nt	-3
COc1ccc(Cc2c(-c3ccc(F)cc3)nc3ccc(C)cn23)c(C)c1	21*	1	-13	4	9	-2
CN(C)c1cc(N/N=C/c2ccccc2C(F)(F)F)nc(N(C)C)n1	-6	22	-3	1	-3	2
CCOc1ccc(-c2cc(CCCC(=O)NCc3ccc(C)cc3)no2)cc1	29*	0	-3	1	-3	2
CSCC[C@H](NC(=O)C1CCC(CNC(=O)[C@@H]2CCCN2C(=O)OC(C)(C)C)CC1)C(=O)O (some centres undefined)	40*	8	1	3	-6	-5
Cc1cc(Cl)ccc1OC(C)C(=O)Nc1ccccc1N1CCOCC1 (centres undefined)	21*	4	9	12	5	10
Cn1c(Cc2cccs2)nnc1SCC(=O)Nc1ccc(OCc2ccccc2)cc1	-1	-8	nt	4	nt	2
CC(C)C[C@H]1CN(CCCC[C@@H]2CNC(=O)C(=O)N2CC2CCCCC2)C(=O)C(=O)N1CCc1ccccc1	21*	-7	-3	4	2	6
Cc1ccc(NC(=O)C2CCN(S(=O)(=O)c3ccc4c(c3)OCCCO4)CC2)nc1	34*	3	2	5	2	-1
COc1cc2sc3cc(NCCCN4CCOCC4)ccc3c(=O)c2cc1OC	1	-4	11	5	31*	2
N#Cc1cccc(NC(=O)CSc2sc3c(O)cc(=O)[nH]c3c2C#N)c1	2	-5	0	2	11	3
C=CCN1C(=O)[C@H](CC(=O)NCc2cccc3ccccc23)[C@@]2(C(=O)OCC)CCCC=C12	1	-5	nt	-2	nt	4
COC(=O)c1ccc2nc(-c3ccc(OC)c(OC)c3)c(Cc3ccc(C)cc3)n2c1	17	-3	0	9	-16	0
SMILES	UHRF1 binding	TDP2 inh	ASAP1 inh	MBD2 DNA inh	ARFGAP1 inhibitor	LEDGF integ inh
[S-]C(=Nc1ccc(Cl)cc1)N[n+]1ccccc1	58*	9	2	-2	1	-1
Cc1ccc(Cl)cc1N1CCN(S(=O)(=O)c2ccc3c(c2)NC(=O)C(C)C(=O)N3)CC1 (centres undefined)	96*	-6	-2	-2	12	-1
Cc1ccc(CNC(=O)c2ccc(-n3cccc3)cc2)cc1	35*	-11	-8	11	0	11
O=c1c(OC2OC(CO)C(O)C(O)C2O)c(-c2ccc(O)c(O)c2)oc2cc(O)cc(O)c12 (centres undefined)	-4	-5	-5	-5	0	70*
O=C(CSc1nnc(COc2ccc(Cl)cc2)n1Cc1ccco1)Nc1cccc2ccccc12	1	-16	nt	-6	nt	3
COc1cccc(N/N=C/c2cccc(Br)c2O)c1	-2	3	-1	3	2	-3
Oc1c(CN2CCOCC2)cc(CN2CCOCC2)cc1CN1CCOCC1	24*	3	0	3	-10	-7
Cc1nc(C)c(CCNC(=O)c2ccccc2Br)s1	21*	-5	-4	-1	-2	1
CC1(C)N([O-])c2cc([N+](=O)[O-])ccc2[N+]1=O	7	6	7	-10	-5	21*
CCCCCCCCN1C(=O)[C@@H](CC(=O)N2CCN(C(=O)c3ccco3)CC2)C[C@@]2(C(=O)OC)C1=C[C@H](COCc1ccccc1)O[C@@H]2C	1	7	nt	5	nt	-2
Cc1cc(N2CCCC2)nc2ccc(NC(=S)NCCCN3CCC(C)CC3)cc12	22*	0	7	8	7	0
O=C(CCc1ccccc1-c1ccccc1CCNC(=O)c1c(F)cccc1F)NCc1ccccc1	-2	-1	nt	-3	nt	10
O=C(c1ccccc1)n1ccc2ccc(-c3ccc4ccn(C(=O)c5ccccc5)c4c3)cc21	-1	-7	nt	-1	nt	5
COC(=O)[C@]1(CNS(=O)(=O)c2ccc(F)cc2)CC(=O)N(C)[C@@H]1c1ccccc1	-1	-1	nt	1	nt	-2
Cc1cc(C)cc(OCC(C)CN2CCC(C(O)(c3ccccc3)c3ccccc3)CC2)c1 (centres undefined)	-2	-11	nt	-1	nt	-5
NS(=O)(=O)c1cc(C(=O)NC2CCSc3ccccc32)ccc1Cl (centres undefined)	102*	73*	-11	96*	-31	60*
COc1cccc2c1C(=O)c1c(O)c3c(c(O)c1C2=O)CC(O)(C(C)=O)CC3OC1CC(O)C(O)C(C)O1 (centres undefined)	81*	8	5	78*	17	-3
